In ChEMBL document CHEMBL4396949, “Anti-cancer potential of novel glycosylated 1,4-substituted triazolylchalcone derivatives” (Bioorg Med Chem Lett, 2019):

Key:
[1] = Selectivity index, ratio of LD50 for human WI38 cells to LD50 for human MCF7 cells; type: toxicity; details: WI38 cells and MCF7 cells, read-out: Selectivity Index
Procedure, shortened: (§1)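 MTT cytotoxicity after exposure to […] in MDA-MB-468, MCF-7 and WI-38 fibroblasts; LD50 determined per line; selectivity index calculated as WI-38 LD50 divided by cancer-cell LD50.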

MDA-MB-468 = assay: Antiproliferative activity against human MDA-MB-468 cells incubated for 24 hrs by MTT assay; type: functional; details: MDA-MB-468, 24 h, read-out: LD50 (the source's name)
Procedure, shortened: (§2)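 Cells exposed to compounds at […]; viability read by MTT assay. LD50 derived from concentration-response. MDA-MB-468: triple-negative (ER-, PR-, HER2-) breast cancer. MCF-7: ER+, PR+, HER2- breast cancer. WI-38: non-cancerous lung fibroblasts. Selectivity index taken as WI-38 LD50 divided by cancer-cell LD50.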

[2] = Selectivity index, ratio of LD50 for human WI38 cells to LD50 for human MDA-MB-468 cells; type: toxicity; details: WI38 cells and MDA-MB-468 cells, read-out: Selectivity Index; procedure, shortened: as §1
MCF7 = assay: Antiproliferative activity against human MCF7 cells incubated for 24 hrs by MTT assay; type: functional; details: MCF7, 24 h, read-out: LD50 (the source's name); procedure, shortened: as §2
[3] = Antiproliferative activity against human WI38 cells incubated for 24 hrs by MTT assay; type: cell-based, WI-38; details: read-out: LD50; procedure, shortened: as §2

SMILES: O=C(/C=C/c1cccc([N+](=O)[O-])c1)c1ccc(OCc2cn([C@@H]3O[C@H](CO)[C@@H](O)[C@H](O)[C@H]3O)nn2)cc1
- selectivity ratio [1]: 1.17
- CC50 (MDA-MB-468): 64 µM
- selectivity ratio [2]: 1.07
- CC50 (MCF7): 59 µM
- CC50 at 24 h [3]: 69 µM

SMILES: COc1ccc(/C=C/C(=O)c2ccc(OCc3cn([C@@H]4O[C@H](CO)[C@@H](O)[C@H](O)[C@H]4O)nn3)cc2)cc1OCc1ccccc1
- selectivity ratio [1]: 1.25
- CC50 (MDA-MB-468): 64 µM
- selectivity ratio [2]: 1.64
- CC50 (MCF7): 84 µM
- CC50 at 24 h [3]: 105 µM

SMILES: COc1cc(/C=C/C(=O)c2ccc(Br)cc2)ccc1OCc1cn([C@@H]2O[C@H](CO)[C@@H](O)[C@H](O)[C@H]2O)nn1
- selectivity ratio [1]: 0.9
- CC50 (MDA-MB-468): 65 µM
- selectivity ratio [2]: 1.37
- CC50 (MCF7): 99 µM
- CC50 at 24 h [3]: 89 µM

SMILES: COc1cc(/C=C/C(=O)c2ccc([N+](=O)[O-])cc2)ccc1OCc1cn([C@@H]2O[C@H](CO)[C@@H](O)[C@H](O)[C@H]2O)nn1
- selectivity ratio [1]: 0.99
- CC50 (MDA-MB-468): 68 µM
- selectivity ratio [2]: 1.02
- CC50 (MCF7): 76 µM
- CC50 at 24 h [3]: 75 µM

SMILES: COc1cc(/C=C/C(=O)c2ccc(OCc3cn([C@@H]4O[C@H](CO)[C@@H](O)[C@H](O)[C@H]4O)nn3)cc2)cc(OC)c1
- selectivity ratio [1]: 0.72
- CC50 (MDA-MB-468): 33 µM
- selectivity ratio [2]: 1.56
- CC50 (MCF7): 72 µM
- CC50 at 24 h [3]: 52 µM

SMILES: COc1cc(/C=C/C(=O)c2cc(OC)c(OC)c(OC)c2)ccc1OCc1cn([C@@H]2O[C@H](CO)[C@@H](O)[C@H](O)[C@H]2O)nn1
- selectivity ratio [1]: 0.77
- CC50 (MDA-MB-468): 73 µM
- selectivity ratio [2]: 0.92
- CC50 (MCF7): 87 µM
- CC50 at 24 h [3]: 67 µM

SMILES: O=C(/C=C/c1ccc([N+](=O)[O-])cc1)c1ccc(OCc2cn([C@@H]3O[C@H](CO)[C@@H](O)[C@H](O)[C@H]3O)nn2)cc1
- selectivity ratio [1]: 1.19
- CC50 (MDA-MB-468): 43 µM
- selectivity ratio [2]: 1.49
- CC50 (MCF7): 54 µM
- CC50 at 24 h [3]: 64 µM

SMILES: COc1ccc(/C=C/C(=O)c2ccc(OCc3cn([C@@H]4O[C@H](CO)[C@@H](O)[C@H](O)[C@H]4O)nn3)cc2)cc1OC
- selectivity ratio [1]: 0.83
- CC50 (MDA-MB-468): 88 µM
- selectivity ratio [2]: 1.08
- CC50 (MCF7): 115 µM
- CC50 at 24 h [3]: 95 µM

SMILES: COc1ccc(/C=C/C(=O)c2ccc(OCc3cn([C@@H]4O[C@H](CO)[C@@H](O)[C@H](O)[C@H]4O)nn3)cc2)cc1
- selectivity ratio [1]: 1.36
- CC50 (MDA-MB-468): 39 µM
- selectivity ratio [2]: 1.84
- CC50 (MCF7): 53 µM
- CC50 at 24 h [3]: 72 µM

SMILES: COc1cc([C@@H]2c3cc4c(cc3[C@@H](O[C@@H]3O[C@@H]5CO[C@@H](C)O[C@H]5[C@H](O)[C@H]3O)[C@H]3COC(=O)[C@H]23)OCO4)cc(OC)c1O [ETOPOSIDE]
- selectivity ratio [1]: 0.95
- CC50 (MDA-MB-468): 34 µM
- selectivity ratio [2]: 1.06
- CC50 (MCF7): 38 µM
- CC50 at 24 h [3]: 36 µM

SMILES: O=C(/C=C/c1ccc(Cl)c(Cl)c1)c1ccc(OCc2cn([C@@H]3O[C@H](CO)[C@@H](O)[C@H](O)[C@H]3O)nn2)cc1
- selectivity ratio [1]: 0.85
- CC50 (MDA-MB-468): 59 µM
- selectivity ratio [2]: 0.93
- CC50 (MCF7): 65 µM
- CC50 at 24 h [3]: 55 µM

SMILES: CC(=O)O[C@H]1C(=O)[C@@]2(C)[C@H]([C@H](OC(=O)c3ccccc3)[C@]3(O)C[C@H](OC(=O)[C@H](O)[C@@H](NC(=O)c4ccccc4)c4ccccc4)C(C)=C1C3(C)C)[C@]1(OC(C)=O)CO[C@@H]1C[C@@H]2O [PACLITAXEL]
- selectivity ratio [1]: 1.2
- CC50 (MDA-MB-468): 27 µM
- selectivity ratio [2]: 1.29
- CC50 (MCF7): 29 µM
- CC50 at 24 h [3]: 35 µM

SMILES: O=C(/C=C/c1ccccc1Cl)c1ccc(OCc2cn([C@@H]3O[C@H](CO)[C@@H](O)[C@H](O)[C@H]3O)nn2)cc1
- selectivity ratio [1]: 0.94
- CC50 (MDA-MB-468): 64 µM
- selectivity ratio [2]: 1.06
- CC50 (MCF7): 72 µM
- CC50 at 24 h [3]: 68 µM

SMILES: O=C(/C=C/c1cc(Cl)cc(Cl)c1)c1ccc(OCc2cn([C@@H]3O[C@H](CO)[C@@H](O)[C@H](O)[C@H]3O)nn2)cc1
- selectivity ratio [1]: 0.86
- CC50 (MDA-MB-468): 62 µM
- selectivity ratio [2]: 1.03
- CC50 (MCF7): 74 µM
- CC50 at 24 h [3]: 64 µM

SMILES: COc1cc(/C=C/C(=O)c2ccccc2)ccc1OCc1cn([C@@H]2O[C@H](CO)[C@@H](O)[C@H](O)[C@H]2O)nn1
- selectivity ratio [1]: 0.8
- CC50 (MDA-MB-468): 89 µM
- selectivity ratio [2]: 1.1
- CC50 (MCF7): 123 µM
- CC50 at 24 h [3]: 98 µM

SMILES: CCOc1ccc(/C=C/C(=O)c2ccc(OCc3cn([C@@H]4O[C@H](CO)[C@@H](O)[C@H](O)[C@H]4O)nn3)cc2)cc1
- selectivity ratio [1]: 1.15
- CC50 (MDA-MB-468): 74 µM
- selectivity ratio [2]: 1.05
- CC50 (MCF7): 68 µM
- CC50 at 24 h [3]: 78 µM

SMILES: COc1cc(/C=C/C(=O)c2ccc(C#N)cc2)ccc1OCc1cn([C@@H]2O[C@H](CO)[C@@H](O)[C@H](O)[C@H]2O)nn1
- selectivity ratio [1]: 1.13
- CC50 (MDA-MB-468): 82 µM
- selectivity ratio [2]: 1.07
- CC50 (MCF7): 78 µM
- CC50 at 24 h [3]: 88 µM

SMILES: COc1cc(/C=C/C(=O)c2ccc(OCc3cn([C@@H]4O[C@H](CO)[C@@H](O)[C@H](O)[C@H]4O)nn3)cc2)cc(OC)c1OC
- selectivity ratio [1]: 0.64
- CC50 (MDA-MB-468): 51 µM
- selectivity ratio [2]: 1.06
- CC50 (MCF7): 84 µM
- CC50 at 24 h [3]: 54 µM

SMILES: COc1cccc(/C=C/C(=O)c2ccc(OCc3cn([C@@H]4O[C@H](CO)[C@@H](O)[C@H](O)[C@H]4O)nn3)cc2)c1
- selectivity ratio [1]: 1.16
- CC50 (MDA-MB-468): 77 µM
- selectivity ratio [2]: 0.94
- CC50 (MCF7): 63 µM
- CC50 at 24 h [3]: 73 µM

SMILES: COc1ccccc1/C=C/C(=O)c1ccc(OCc2cn([C@@H]3O[C@H](CO)[C@@H](O)[C@H](O)[C@H]3O)nn2)cc1
- selectivity ratio [1]: 1.06
- CC50 (MDA-MB-468): 79 µM
- selectivity ratio [2]: 1.3
- CC50 (MCF7): 97 µM
- CC50 at 24 h [3]: 103 µM

SMILES: COc1ccc(C(=O)/C=C/c2ccc(OCc3cn([C@@H]4O[C@H](CO)[C@@H](O)[C@H](O)[C@H]4O)nn3)c(OC)c2)cc1OC
- selectivity ratio [1]: 1.45
- CC50 (MDA-MB-468): 67 µM
- selectivity ratio [2]: 1.43
- CC50 (MCF7): 66 µM
- CC50 at 24 h [3]: 96 µM

SMILES: O=C(/C=C/c1ccc(OCc2ccccc2)cc1)c1ccc(OCc2cn([C@@H]3O[C@H](CO)[C@@H](O)[C@H](O)[C@H]3O)nn2)cc1
- selectivity ratio [1]: 0.86
- CC50 (MDA-MB-468): 57 µM
- selectivity ratio [2]: 1.19
- CC50 (MCF7): 79 µM
- CC50 at 24 h [3]: 68 µM
